{"source": "ChEMBL document CHEMBL5107946", "about": "“SF5- and SCF3-substituted tetrahydroquinoline compounds as potent bactericidal agents against multidrug-resistant persister Gram-positive bacteria” (RSC Med Chem, 2021)", "key": {"Listeria monocytogenes [1]": {"system": "Listeria monocytogenes", "experiment": "Antibacterial activity against Listeria monocytogenes ATCC 19115 assessed as bacterial growth inhibition incubated for 18 to 20 hrs by CLSI based broth microdilution assay", "format": "functional", "conditions": "time 18-20 hrs", "summary_of_the_method": "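MIC by CLSI broth microdilution. Compounds were made as 10 mg mL−1 DMSO stocks and serially diluted 1:2. Inoculum was set to 0.5 McFarland and diluted 1:100 into the wells. Plates were incubated static at 37 °C for 18–20 h before reading the MIC.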"}, "Staphylococcus aureus [2]": {"system": "Staphylococcus aureus", "experiment": "Antibacterial activity against Staphylococcus aureus ATCC 25923 assessed as bacterial growth inhibition at 16 ug/ml incubated for 18 to 20 hrs by CLSI based broth microdilution assay", "format": "functional, organism-based", "conditions": "dose 16.0 µg/ml, time 18-20 hrs", "summary_of_the_method": "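Single-concentration screen at 16 μg mL−1 final. Overnight TSB culture was diluted 1:1000 in cation-adjusted MHB and grown to early exponential phase. 1 mL of culture was added to compound in glass tubes and incubated overnight at 37 °C. OD600 was read and normalized to the DMSO control after subtracting medium-only OD.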"}, "Staphylococcus aureus [3]": {"system": "Staphylococcus aureus", "experiment": "Antibacterial activity against methicillin-resistant Staphylococcus aureus ATCC 33592 assessed as bacterial growth inhibition incubated for 18 to 20 hrs by CLSI based broth microdilution assay", "format": "functional", "conditions": "time 18-20 hrs", "summary_of_the_method": "(§1)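 CLSI broth microdilution; compounds and control antibiotics made up at 10 mg mL−1 in DMSO (stock), serially diluted 1:2 across the plate. Inoculum adjusted to 0.5 McFarland, then diluted 1:100 into wells. Plates incubated static at 37 °C for 18–20 h before MIC read.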"}, "Enterococcus faecalis": {"system": "Enterococcus faecalis", "experiment": "Bactericidal activity against Enterococcus faecalis ATCC 29212 assessed as reduction in colony forming unit incubated for 20 hrs", "format": "functional", "summary_of_the_method": "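Follows the broth microdilution MIC plate. 4 μL taken from each well without growth, spotted in duplicate on tryptic soy agar and incubated static at 37 °C for 20 h. MBC taken as the concentration giving 99.9% reduction in CFU.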"}, "Staphylococcus aureus [4]": {"system": "Staphylococcus aureus", "experiment": "Antibacterial activity against methicillin-resistant Staphylococcus aureus USA300 (ARLG 1567) assessed as bacterial growth inhibition incubated for 18 to 20 hrs by CLSI based broth microdilution assay", "format": "functional", "conditions": "time 18-20 hrs", "summary_of_the_method": "as §1"}, "Listeria monocytogenes [5]": {"system": "Listeria monocytogenes", "experiment": "Bactericidal activity against Listeria monocytogenes ATCC 19115 assessed as reduction in colony forming unit incubated for 20 hrs", "format": "functional", "summary_of_the_method": "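MBC: after the MIC assay, 4 μL from wells with no growth were spotted in duplicate on TSA. Plates were incubated static at 37 °C for 20 h. MBC was taken as a 99.9% reduction in CFU.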"}, "Staphylococcus aureus [6]": {"system": "Staphylococcus aureus", "experiment": "Antibacterial activity against methicillin-resistant Staphylococcus aureus USA300 assessed as fold increase in MIC incubated for 30 days by resistance development based broth microdilution assay", "format": "functional", "conditions": "time 30 day", "summary_of_the_method": "(§2)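 Multi-step resistance selection over 30 days. MIC determined first. Each day, 5 μL from the turbid well just below the MIC was diluted 1:1000 in CA-MHB and used as inoculum for the next broth microdilution MIC. Resistance defined as a rise of more than four-fold over the starting MIC.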"}, "Staphylococcus aureus [7]": {"system": "Staphylococcus aureus", "experiment": "Antibacterial activity against methicillin-resistant Staphylococcus aureus ST1312 (ARLG 1649) assessed as bacterial growth inhibition incubated for 18 to 20 hrs by CLSI based broth microdilution assay", "format": "functional", "conditions": "time 18-20 hrs", "summary_of_the_method": "as §1"}, "Staphylococcus aureus [8]": {"system": "Staphylococcus aureus", "experiment": "Antibacterial activity against methicillin-resistant Staphylococcus aureus ST239 (ARLG 1663) assessed as bacterial growth inhibition incubated for 18 to 20 hrs by CLSI based broth microdilution assay", "format": "functional", "conditions": "time 18-20 hrs", "summary_of_the_method": "as §1"}, "Staphylococcus aureus [9]": {"system": "Staphylococcus aureus", "experiment": "Antibacterial activity against methicillin-resistant Staphylococcus aureus ATCC 33592 assessed as fold increase in MIC incubated for 30 days by resistance development based broth microdilution assay", "format": "functional", "conditions": "time 30 day", "summary_of_the_method": "as §2"}, "Staphylococcus aureus [10]": {"system": "Staphylococcus aureus", "experiment": "Bactericidal activity against persister methicillin-resistant Staphylococcus aureus ATCC 33592 assessed as reduction in colony forming unit at 1 x MIC incubated for 6 hrs by Time-kill analysis", "format": "functional, organism-based", "summary_of_the_method": "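Stationary-phase (persister) time-kill. Overnight TSB culture diluted 1 in 10 in TSB directly (about 2.92 × 10^6 CFU per mL), with no regrowth step. Exposed at 1× or 4× MIC in triplicate at 37 °C. Samples taken at 0, 2, 4 and 6 h, serially diluted in PBS, plated on TSA in duplicate and incubated 18–24 h.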"}, "Staphylococcus aureus [11]": {"system": "Staphylococcus aureus", "experiment": "Antibacterial activity against methicillin-resistant Staphylococcus aureus ST239 (ARLG 1644) assessed as bacterial growth inhibition incubated for 18 to 20 hrs by CLSI based broth microdilution assay", "format": "functional", "conditions": "time 18-20 hrs", "summary_of_the_method": "as §1"}}, "note": "Calls of active or inactive are those of the source."}
{"compound": "FC(F)(F)c1n[nH]cc1[C@@H]1Nc2ccc(S(F)(F)(F)(F)F)cc2[C@H]2[C@@H]3CC[C@@H](C3)[C@H]21", "values": [{"measurement": "MIC", "setting": "Listeria monocytogenes [1]", "value": 2, "unit": "µg/mL"}, {"measurement": "Activity", "setting": "Staphylococcus aureus [2]", "value": "Active"}, {"measurement": "MIC", "setting": "Staphylococcus aureus [3]", "value": 2, "unit": "µg/mL"}, {"measurement": "MBC", "setting": "Enterococcus faecalis", "value": 8, "unit": "µg/mL"}, {"measurement": "MIC", "setting": "Staphylococcus aureus [4]", "value": 2, "unit": "µg/mL"}, {"measurement": "MBC", "setting": "Listeria monocytogenes [5]", "value": 4, "unit": "µg/mL"}, {"measurement": "fold change (FC)", "setting": "Staphylococcus aureus [6]", "value": 1}, {"measurement": "MIC", "setting": "Staphylococcus aureus [7]", "value": 2, "unit": "µg/mL"}, {"measurement": "MIC", "setting": "Staphylococcus aureus [8]", "value": 1, "unit": "µg/mL"}, {"measurement": "fold change (FC)", "setting": "Staphylococcus aureus [9]", "value": 1}, {"measurement": "Activity", "setting": "Staphylococcus aureus [10]", "value": "Active"}, {"measurement": "MIC", "setting": "Staphylococcus aureus [11]", "value": 2, "unit": "µg/mL"}]}
